The source made the active and inactive calls. The calls are words filed in the database; no cut-off is given here.
Experiments:
[1] = molecular target: T1, E3 ubiquitin-protein ligase Mdm2 (Homo sapiens, UniProt Q00987); experiment: Binding affinity to human recombinant MDM2 (1 to 150 residue) expressed in Escherichia coli using presence of FITC-labelled compound by fluorescence polarization assay
Target sequence in this assay (Q00987 whole entry): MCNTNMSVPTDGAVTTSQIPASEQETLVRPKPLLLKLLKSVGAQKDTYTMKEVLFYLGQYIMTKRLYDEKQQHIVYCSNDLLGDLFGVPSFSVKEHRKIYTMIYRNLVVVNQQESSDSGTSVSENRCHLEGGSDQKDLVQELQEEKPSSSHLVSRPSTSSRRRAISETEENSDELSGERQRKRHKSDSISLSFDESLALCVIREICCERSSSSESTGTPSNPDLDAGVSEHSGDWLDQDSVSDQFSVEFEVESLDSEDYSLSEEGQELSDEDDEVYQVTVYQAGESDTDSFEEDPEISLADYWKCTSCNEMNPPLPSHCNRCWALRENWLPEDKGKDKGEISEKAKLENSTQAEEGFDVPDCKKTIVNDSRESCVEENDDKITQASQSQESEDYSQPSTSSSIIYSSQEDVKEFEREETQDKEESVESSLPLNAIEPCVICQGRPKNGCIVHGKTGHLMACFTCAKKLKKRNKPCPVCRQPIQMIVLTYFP

[2] = molecular target: T1, E3 ubiquitin-protein ligase Mdm2; experiment: Inhibition of MDM2 in human U2OS cells assessed as increase in p53 expression at 30 uM incubated for 16 hrs by Western blot analysis; type: cell-based
Method in brief: (§1)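 U2OS osteosarcoma cells carrying endogenous wild-type p53, treated at 30 μM for 16 h. Cells lysed in Tris-HCl pH 8.0/150 mM NaCl/0.5% NP-40 with PMSF and protease inhibitors, spun 14,000g, 10 min, 4 °C. Supernatant boiled in Laemmli buffer, run on SDS-PAGE and immunoblotted for p53 pathway markers.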
Target sequence in this assay (Q00987 whole entry, looked up): as the sequence (Q00987 whole entry) above

[3] = molecular target: T1, E3 ubiquitin-protein ligase Mdm2; experiment: Inhibition of MDM2 in human U2OS cells assessed as increase in p21 expression at 30 uM incubated for 16 hrs by Western blot analysis; type: cell-based; method in brief: as §1
Target sequence in this assay (Q00987 whole entry, looked up): as the sequence (Q00987 whole entry) above

[4] = molecular target: T1, E3 ubiquitin-protein ligase Mdm2; experiment: Inhibition of MDM2 in human U2OS cells assessed as increase in MDM2 expression at 30 uM incubated for 16 hrs by Western blot analysis; type: cell-based; method in brief: as §1
Target sequence in this assay (Q00987 whole entry, looked up): as the sequence (Q00987 whole entry) above

Row | Compound | IC50 [1] | p53 expression increase (activity call) [2] | p21 expression increase (active/inactive call) [3] | Increase in MDM2 expression (active/inactive) [4]
1 | CC(C)C[C@H](NC(=O)CN(C[C@@H]1CCCCNC(=O)CC[C@H](NC(=O)CN(C[C@H](Cc2ccccc2)NC(=O)[C@@H](NC(=O)CCc2ccccc2)[C@@H](C)O)S(C)(=O)=O)C(=O)N[C@@H](Cc2ccc(O)cc2)CN(S(=O)(=O)c2ccc3ccccc3c2)CC(=O)N[C@@H](C)C(=O)N1)S(=O)(=O)CC(C)C)C(=O)N[C@@H](CO)CN(CC(=O)N[C@@H](C)C(N)=O)S(C)(=O)=O | 9.4 µM | Active | Active | Active
2 | CC(=O)N[C@H](C(=O)N[C@@H](Cc1c[nH]c2ccccc12)CN(CC(=O)N[C@H]1CCC(=O)NCCCC[C@@H](CN(CC(=O)N[C@@H](CC(C)C)C(=O)N[C@@H](CO)CN(CC(=O)N[C@@H](C)C(N)=O)S(C)(=O)=O)S(=O)(=O)CC(C)C)NC(=O)[C@H](C)NC(=O)CN(S(=O)(=O)c2ccc3ccccc3c2)C[C@H](Cc2ccc(O)cc2)NC1=O)S(C)(=O)=O)[C@@H](C)O |  | Active | Active | Active
3 | CC(=O)N[C@H](C(=O)N[C@@H](Cc1ccccc1)CN(CC(=O)N[C@H]1CCC(=O)NCCCC[C@@H](CN(CC(=O)N[C@@H](CC(C)C)C(=O)N[C@@H](CO)CN(CC(=O)N[C@@H](C)C(N)=O)S(C)(=O)=O)S(=O)(=O)CC(C)C)NC(=O)[C@H](C)NC(=O)CN(S(=O)(=O)c2ccc3ccccc3c2)C[C@H](Cc2ccc(O)cc2)NC1=O)S(C)(=O)=O)[C@@H](C)O | 11.7 µM | Active | Active | Active
4 | CC(=O)N[C@H](C(=O)N[C@@H](Cc1ccccc1)CN(CC(=O)N[C@H]1CCC(=O)NCCCC[C@@H](CN(CC(=O)N[C@@H](CC(C)C)C(=O)N[C@@H](CO)CN(CC(=O)N[C@@H](C)C(N)=O)S(C)(=O)=O)S(C)(=O)=O)NC(=O)[C@H](C)NC(=O)CN(S(=O)(=O)c2ccc3ccccc3c2)C[C@H](Cc2ccc(O)cc2)NC1=O)S(C)(=O)=O)[C@@H](C)O | 9 µM | Active | Active | Active
